Laboratory results: ChEMBL document CHEMBL2346510, “Synthesis and antifungal evaluation of 7-arylamino-5,8-dioxo-5,8-dihydroisoquinoline-4-carboxylates” (2013)
Converted amounts (≈) assume the structure as drawn.

Key:
Format in all cases: functional
[1] = tested on: Aspergillus flavus; assay: Antifungal activity against Aspergillus flavus KCCM 11899 after 2 days by two fold broth dilution method; details: KCCM 11899, 48 h
How it was run: (§1)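 Twofold broth dilution in modified Sabouraud dextrose broth, inoculum about 1 × 10⁵ cells/mL. Compounds were tested at final concentrations of […]. Plates were incubated at 37 °C and the MIC was read after 2 days. Fluconazole and 5-fluorocytosine served as reference agents.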

[2] = tested on: Aspergillus niger; assay: Antifungal activity against Aspergillus niger KCTC 1231 after 2 days by two fold broth dilution method; details: KCTC 1231, 48 h; how it was run: as §1
[3] = tested on: Cryptococcus neoformans; assay: Antifungal activity against Cryptococcus neoformans KCCM 50564 after 1 day by two fold broth dilution method; details: KCCM 50564, 24 h
How it was run: (§2)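 Yeasts were tested by twofold broth dilution in modified Sabouraud dextrose broth with about 1 × 10⁵ cells/mL inoculum. Final compound concentrations ran from […]. Incubation was at 37 °C with the MIC read after 1 day. Fluconazole and 5-fluorocytosine were the standard comparators.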

[4] = tested on: Candida albicans; assay: Antifungal activity against Candida albicans Berkout KCCM 50235 after 1 day by two fold broth dilution method; details: Berkout KCCM 50235, 24 h; how it was run: as §2
[5] = tested on: Candida tropicalis; assay: Antifungal activity against Candida tropicalis Berkout KCCM 50662 after 1 day by two fold broth dilution method; details: Berkout KCCM 50662, 24 h; how it was run: as §2
[6] = tested on: Pichia kudriavzevii; assay: Antifungal activity against Candida krusei Berkout KCCM 11655 after 1 day by two fold broth dilution method; details: Berkout KCCM 11655, 24 h; how it was run: as §2

| Structure (SMILES) | MIC [1] | MIC [2] | MIC [3] | MIC [4] | MIC [5] | MIC [6] |
| --- | --- | --- | --- | --- | --- | --- |
| CC(=O)c1cc(O)ccc1O | 100 µg/mL (≈ 657 µM) | > 100 µg/mL | 50 µg/mL (≈ 329 µM) | 50 µg/mL (≈ 329 µM) | 50 µg/mL (≈ 329 µM) | 100 µg/mL (≈ 657 µM) |
| COC(=O)c1c(C)nc(C)c2c1C(=O)C(Cl)=C(Nc1ccc(OC)cc1)C2=O | 6.3 µg/mL (≈ 15.7 µM) | 3.2 µg/mL (≈ 7.98 µM) | 3.2 µg/mL (≈ 7.98 µM) | 1.6 µg/mL (≈ 3.99 µM) | 12.5 µg/mL (≈ 31.2 µM) | 12.5 µg/mL (≈ 31.2 µM) |
| COC(=O)c1c(C)nc(C)c2c1C(=O)C(Br)=C(Nc1ccc(Br)cc1)C2=O | 3.2 µg/mL (≈ 6.48 µM) | 1.6 µg/mL (≈ 3.24 µM) | 12.5 µg/mL (≈ 25.3 µM) | 1.6 µg/mL (≈ 3.24 µM) | 1.6 µg/mL (≈ 3.24 µM) | 12.5 µg/mL (≈ 25.3 µM) |
| COC(=O)c1c(C)nc(C)c2c1C(=O)C=C(Sc1ccc(C)c(C)c1)C2=O | 6.3 µg/mL (≈ 16.5 µM) | 6.3 µg/mL (≈ 16.5 µM) | 6.3 µg/mL (≈ 16.5 µM) | 25 µg/mL (≈ 65.5 µM) | 12.5 µg/mL (≈ 32.8 µM) | 12.5 µg/mL (≈ 32.8 µM) |
| COC(=O)c1c(C)nc(C)c2c1C(=O)C(Br)=C(Nc1ccc(C)cc1)C2=O | 25 µg/mL (≈ 58.2 µM) | 6.3 µg/mL (≈ 14.7 µM) | 6.3 µg/mL (≈ 14.7 µM) | 6.3 µg/mL (≈ 14.7 µM) | 1.6 µg/mL (≈ 3.73 µM) | 6.3 µg/mL (≈ 14.7 µM) |
| COC(=O)c1c(C)nc(C)c2c1C(=O)C(Cl)=C(Nc1ccc(C)cc1)C2=O | 25 µg/mL (≈ 65 µM) | 1.6 µg/mL (≈ 4.16 µM) | 6.3 µg/mL (≈ 16.4 µM) | 1.6 µg/mL (≈ 4.16 µM) | 0.8 µg/mL (≈ 2.08 µM) | 3.2 µg/mL (≈ 8.32 µM) |
| COC(=O)c1c(C)nc(C)c2c1C(=O)C(Cl)=C(Nc1ccc(I)cc1)C2=O | 25 µg/mL (≈ 50.3 µM) | 1.6 µg/mL (≈ 3.22 µM) | 3.2 µg/mL (≈ 6.44 µM) | 6.3 µg/mL (≈ 12.7 µM) | 6.3 µg/mL (≈ 12.7 µM) | 12.5 µg/mL (≈ 25.2 µM) |
| COC(=O)c1c(C)nc(C)c2c1C(=O)C=C(Nc1ccc(I)cc1)C2=O | 12.5 µg/mL (≈ 27 µM) | 12.5 µg/mL (≈ 27 µM) | 6.3 µg/mL (≈ 13.6 µM) | 12.5 µg/mL (≈ 27 µM) | 12.5 µg/mL (≈ 27 µM) | 12.5 µg/mL (≈ 27 µM) |
| COC(=O)c1c(C)nc(C)c2c1C(=O)C=C(Sc1ccc(C)cc1)C2=O | 3.2 µg/mL (≈ 8.71 µM) | 6.3 µg/mL (≈ 17.1 µM) | 1.6 µg/mL (≈ 4.35 µM) | 6.3 µg/mL (≈ 17.1 µM) | 6.3 µg/mL (≈ 17.1 µM) | 12.5 µg/mL (≈ 34 µM) |
| COC(=O)c1c(C)nc(C)c2c1C(=O)C(Br)=C(Nc1ccc(Cl)cc1)C2=O | 12.5 µg/mL (≈ 27.8 µM) | 12.5 µg/mL (≈ 27.8 µM) | 12.5 µg/mL (≈ 27.8 µM) | 25 µg/mL (≈ 55.6 µM) | 6.3 µg/mL (≈ 14 µM) | 25 µg/mL (≈ 55.6 µM) |
| COC(=O)c1c(C)nc(C)c2c1C(=O)C(Cl)=C(Nc1ccc(F)cc1)C2=O | 6.3 µg/mL (≈ 16.2 µM) | 1.6 µg/mL (≈ 4.12 µM) | 6.3 µg/mL (≈ 16.2 µM) | 1.6 µg/mL (≈ 4.12 µM) | 1.6 µg/mL (≈ 4.12 µM) | 6.3 µg/mL (≈ 16.2 µM) |
| COC(=O)c1c(C)nc(C)c2c1C(=O)C=C(Nc1ccc(Br)cc1)C2=O | 12.5 µg/mL (≈ 30.1 µM) | 6.3 µg/mL (≈ 15.2 µM) | 12.5 µg/mL (≈ 30.1 µM) | 12.5 µg/mL (≈ 30.1 µM) | 12.5 µg/mL (≈ 30.1 µM) | 12.5 µg/mL (≈ 30.1 µM) |
| COC(=O)c1c(C)nc(C)c2c1C(=O)C(Cl)=C(Nc1ccc(Br)cc1)C2=O | 6.3 µg/mL (≈ 14 µM) | 1.6 µg/mL (≈ 3.56 µM) | 3.2 µg/mL (≈ 7.12 µM) | 1.6 µg/mL (≈ 3.56 µM) | 12.5 µg/mL (≈ 27.8 µM) | 6.3 µg/mL (≈ 14 µM) |
| COC(=O)c1c(C)nc(C)c2c1C(=O)C(Cl)=C(Nc1ccc(C#N)cc1)C2=O | 6.3 µg/mL (≈ 15.9 µM) | 6.3 µg/mL (≈ 15.9 µM) | 1.6 µg/mL (≈ 4.04 µM) | 1.6 µg/mL (≈ 4.04 µM) | 12.5 µg/mL (≈ 31.6 µM) | 12.5 µg/mL (≈ 31.6 µM) |
| COC(=O)c1c(C)nc(C)c2c1C(=O)C=C(Nc1ccc(C)cc1)C2=O | 25 µg/mL (≈ 71.4 µM) | 25 µg/mL (≈ 71.4 µM) | 12.5 µg/mL (≈ 35.7 µM) | 25 µg/mL (≈ 71.4 µM) | 25 µg/mL (≈ 71.4 µM) | 25 µg/mL (≈ 71.4 µM) |
| COC(=O)c1c(C)nc(C)c2c1C(=O)C(Br)=C(Nc1ccc(F)cc1)C2=O | 12.5 µg/mL (≈ 28.9 µM) | 6.3 µg/mL (≈ 14.5 µM) | 6.3 µg/mL (≈ 14.5 µM) | 6.3 µg/mL (≈ 14.5 µM) | 6.3 µg/mL (≈ 14.5 µM) | 12.5 µg/mL (≈ 28.9 µM) |
| COC(=O)c1c(C)nc(C)c2c1C(=O)C(Br)=C(Nc1ccc(F)c(F)c1)C2=O | 12.5 µg/mL (≈ 27.7 µM) | 6.3 µg/mL (≈ 14 µM) | 12.5 µg/mL (≈ 27.7 µM) | 6.3 µg/mL (≈ 14 µM) | 1.6 µg/mL (≈ 3.55 µM) | 25 µg/mL (≈ 55.4 µM) |
| COC(=O)c1c(C)nc(C)c2c1C(=O)C=CC2=O | 50 µg/mL (≈ 204 µM) | > 100 µg/mL | 50 µg/mL (≈ 204 µM) | 25 µg/mL (≈ 102 µM) | 12.5 µg/mL (≈ 51 µM) | 50 µg/mL (≈ 204 µM) |
| Nc1nc(=O)[nH]cc1F [FLUCYTOSINE] | 6.3 µg/mL (≈ 48.8 µM) | 6.3 µg/mL (≈ 48.8 µM) | 12.5 µg/mL (≈ 96.8 µM) | 3.2 µg/mL (≈ 24.8 µM) | 3.2 µg/mL (≈ 24.8 µM) | 6.3 µg/mL (≈ 48.8 µM) |
| OC(Cn1cncn1)(Cn1cncn1)c1ccc(F)cc1F [FLUCONAZOLE] | 25 µg/mL (≈ 81.6 µM) | 25 µg/mL (≈ 81.6 µM) | 6.3 µg/mL (≈ 20.6 µM) | 50 µg/mL (≈ 163 µM) | 6.3 µg/mL (≈ 20.6 µM) | 25 µg/mL (≈ 81.6 µM) |
| COC(=O)c1c(C)nc(C)c2c1C(=O)C=C(Sc1ccc(O)cc1)C2=O | 6.3 µg/mL (≈ 17.1 µM) | 6.3 µg/mL (≈ 17.1 µM) | 3.2 µg/mL (≈ 8.66 µM) | 25 µg/mL (≈ 67.7 µM) | 25 µg/mL (≈ 67.7 µM) | 6.3 µg/mL (≈ 17.1 µM) |
| COC(=O)c1c(C)nc(C)c2c1C(=O)C(Cl)=C(Nc1ccc(F)c(F)c1)C2=O | 6.3 µg/mL (≈ 15.5 µM) | 1.6 µg/mL (≈ 3.93 µM) | 12.5 µg/mL (≈ 30.7 µM) | 1.6 µg/mL (≈ 3.93 µM) | 25 µg/mL (≈ 61.5 µM) | 6.3 µg/mL (≈ 15.5 µM) |
| COC(=O)c1c(C)nc(C)c2c1C(=O)C(Br)=C(Nc1ccc(OC)cc1)C2=O | 12.5 µg/mL (≈ 28.1 µM) | 1.6 µg/mL (≈ 3.59 µM) | 1.6 µg/mL (≈ 3.59 µM) | 0.8 µg/mL (≈ 1.8 µM) | 12.5 µg/mL (≈ 28.1 µM) | 1.6 µg/mL (≈ 3.59 µM) |
| COC(=O)c1c(C)nc(C)c2c1C(=O)C(Cl)=C(Nc1ccc(Cl)cc1)C2=O | 1.6 µg/mL (≈ 3.95 µM) | 3.2 µg/mL (≈ 7.9 µM) | 12.5 µg/mL (≈ 30.8 µM) | 1.6 µg/mL (≈ 3.95 µM) | 6.3 µg/mL (≈ 15.5 µM) | 12.5 µg/mL (≈ 30.8 µM) |
